Key:
[1] = Displacement of [3H]prazosin from alpha-1-adrenoceptor in Wistar rat cerebral cortex membrane; format: tissue-based
Procedure, shortened: (§1)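 Rat brain homogenised in ice-cold 50 mM Tris–HCl pH 7.6, centrifuged twice at 20,000g for 20 min at 0–4 °C. Membranes incubated with [3H]prazosin 0.2 nM (α1) or [3H]clonidine 2 nM (α2) and 7–8 test concentrations (10^-11–10^-4 M). Filter-bound radioactivity counted by liquid scintillation; duplicates; curve-fitted, Ki by Cheng–Prusoff.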

[2] = Displacement of [3H]clonidine from alpha-2-adrenoceptor in Wistar rat cerebral cortex membrane; format: tissue-based; procedure, shortened: as §1
[3] = organism: Rattus norvegicus; test: Selectivity of Ki for alpha-2-adrenoceptor to Ki for alpha-1-adrenoceptor in Wistar rat cerebral cortex membrane; format: tissue-based
[4] = Antagonist activity at alpha-1-adrenoceptor in Wistar rat thoracic aorta assessed as inhibition of phenylephrine-induced contraction; format: functional, tissue-based
Procedure, shortened: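 Male Wistar rats (200–350 g), thiopental 75 mg/kg ip; endothelium-denuded thoracic aorta rings (~4 mm) in Krebs–Henseleit, 37 °C, pH 7.4, O2/CO2 19:1. Cumulative phenylephrine curves (3·10^-9–3·10^-6 M) before and after 20 min with one of 3–4 antagonist concentrations per ring; 60 min recovery between curves.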

| SMILES | Ki [1] | further results |
| --- | --- | --- |
| COc1ccccc1OCCN1CCN(c2cnn(CCCCN3CCN(c4ccccc4OC)CC3)c(=O)c2Cl)CC1 | 0.05 nM | – |
| COc1ccccc1OCCN1CCN(c2cnn(CCCN3CCN(c4ccccc4OC(C)C)CC3)c(=O)c2Cl)CC1 | 0.05 nM | – |
| COc1ccccc1N1CCN(CCN2C(=O)C3Nc4ccccc4C3N=C2C)CC1 (stereo not given) | 0.5 nM | – |
| COC(=O)C(C)N1C(=O)N(CC(O)CN2CCN(c3ccccc3OC)CC2)C(c2ccccc2)(c2ccccc2)C1=O (stereo not given) | 104 nM | Ki [2]: 449 nM; Ratio Ki [3]: 4.32; pKb [4]: 7.084 |
| COc1ccccc1N1CCN(C(C)CCN2C(=O)C3C(c4ccccc4N3C)N(C)C2=O)CC1 (stereo not given) | 0.1 nM | – |
| COc1ccccc1N1CCN(C(C)CCN2C(=O)C3Nc4ccccc4C3N(C)C2=O)CC1 (stereo not given) | 0.1 nM | – |
| COc1ccccc1OCCN1CCN(c2cnn(CCCCCCN3CCN(c4ccccc4OC)CC3)c(=O)c2Cl)CC1 | 0.05 nM | – |
| CCOc1ccccc1N1CCN(CCCCCn2ncc(N3CCN(CCOc4ccccc4OC)CC3)c(Cl)c2=O)CC1 | 0.05 nM | – |
| CCOc1ccccc1OCCN1CCN(c2cnn(CCCCN3CCN(c4ccccc4OCC)CC3)c(=O)c2Cl)CC1 | 0.05 nM | – |
| CCOc1ccccc1OCCN1CCN(c2cnn(CCN3CCN(c4ccccc4OC)CC3)c(=O)c2Cl)CC1 | 0.05 nM | – |
| CCOc1ccccc1N1CCN(CCn2ncc(N3CCN(CCOc4ccccc4OC)CC3)c(Cl)c2=O)CC1 | 0.05 nM | – |
| COc1ccccc1N1CCN(C(C)CCN2C(=O)NC3c4ccccc4N(C)C3C2=O)CC1 (stereo not given) | 0.1 nM | – |
| COc1ccccc1N1CCN(C(C)CN2C(=O)NC3c4ccccc4SC3C2=O)CC1 (stereo not given) | 0.1 nM | – |
| COc1ccccc1N1CCN(CCCCCn2nc(-n3ccnc3)ccc2=O)CC1 | 0.2 nM | – |
| COc1ccccc1N1CCN(CCCN2C(=O)NC3c4ccccc4NC3C2=O)CC1 (stereo not given) | 0.1 nM | – |
| COc1ccccc1N1CCN(CCCN2C(=O)C3Oc4ccccc4C3N(C)C2=O)CC1 (stereo not given) | 0.1 nM | – |
| COc1ccccc1N1CCN(CCN2C(=O)C3C(c4ccccc4N3C)N(C)C2=O)CC1 (stereo not given) | 0.1 nM | – |
| COc1ccccc1OCCN1CCN(c2cnn(CCCCCN3CCN(c4ccccc4OC(C)C)CC3)c(=O)c2Cl)CC1 | 0.05 nM | – |
| COc1ccccc1N1CCN(C(C)CCN2C(=O)C3Sc4ccccc4C3N(C)C2=O)CC1 (stereo not given) | 0.1 nM | – |
| CCOc1ccccc1N1CCN(CCCn2ncc(N3CCN(CCOc4ccccc4OC)CC3)c(Cl)c2=O)CC1 | 0.05 nM | – |
| COc1ccccc1OCCN1CCN(c2cnn(CCCCCCCN3CCN(c4ccccc4OC(C)C)CC3)c(=O)c2Cl)CC1 | 0.05 nM | – |

| SMILES | Ki [1] | further results |
| --- | --- | --- |
| CCOc1ccccc1OCCN1CCN(c2cnn(CCCCCCN3CCN(c4ccccc4OCC)CC3)c(=O)c2Cl)CC1 | 0.05 nM | – |
| COc1ccccc1N1CCN(C(C)CCN2C(=O)NC3c4ccccc4NC3C2=O)CC1 (stereo not given) | 0.1 nM | – |
| CCOc1ccccc1OCCN1CCN(c2cnn(CCCN3CCN(c4ccccc4OC(C)C)CC3)c(=O)c2Cl)CC1 | 0.05 nM | – |
| COc1ccccc1OCCN1CCN(c2cnn(CCCCCCCN3CCN(c4ccccc4OC)CC3)c(=O)c2Cl)CC1 | 0.05 nM | – |
| O=c1ccc(-n2ccnc2)nn1CCCN1CCN(c2ccccc2Cl)CC1 | 0.2 nM | – |
| COc1ccccc1N1CCN(CCN2C(=O)NC3c4ccccc4N(C)C3C2=O)CC1 (stereo not given) | 0.1 nM | – |
| COc1ccccc1N1CCN(CCCN2C(=O)NC3c4ccccc4SC3C2=O)CC1 (stereo not given) | 0.1 nM | – |
| COc1ccccc1N1CCN(CCN2C(=O)C3Sc4ccccc4C3N(C)C2=O)CC1 (stereo not given) | 0.1 nM | – |
| CCOc1ccccc1OCCN1CCN(c2cnn(CCN3CCN(c4ccccc4OC(C)C)CC3)c(=O)c2Cl)CC1 | 0.05 nM | – |
| COc1ccccc1OCCN1CCN(c2cnn(CCN3CCN(c4ccccc4OC)CC3)c(=O)c2Cl)CC1 | 0.05 nM | – |
| CCOc1ccccc1OCCN1CCN(c2cnn(CCCCCCCN3CCN(c4ccccc4OC)CC3)c(=O)c2Cl)CC1 | 0.05 nM | – |
| O=c1ccc(-n2cnc3ccccc32)nn1CCCCCCCN1CCN(c2ccccc2Cl)CC1 | 0.2 nM | – |
| COc1ccccc1OCCN1CCN(c2cnn(CCCN3CCN(c4ccccc4OC)CC3)c(=O)c2Cl)CC1 | 0.05 nM | – |
| COc1ccccc1N1CCN(C(C)CN2C(=O)C3Sc4ccccc4C3N(C)C2=O)CC1 (stereo not given) | 0.1 nM | – |
| CCOc1ccccc1OCCN1CCN(c2cnn(CCCCCN3CCN(c4ccccc4OCC)CC3)c(=O)c2Cl)CC1 | 0.05 nM | – |
| COc1ccccc1N1CCN(C(C)CCN2C(=O)NC3c4ccccc4SC3C2=O)CC1 (stereo not given) | 0.1 nM | – |
| CCOc1ccccc1OCCN1CCN(c2cnn(CCCCN3CCN(c4ccccc4OC)CC3)c(=O)c2Cl)CC1 | 0.05 nM | – |
| COc1ccc(Cl)cc1N1CCN(CCN2C(=O)C3Sc4ccccc4C3N=C2C)CC1 (stereo not given) | 0.5 nM | – |
| COc1ccccc1N1CCN(CCCN2C(=O)C3C(c4ccccc4N3C)N(C)C2=O)CC1 (stereo not given) | 0.1 nM | – |
| CCOc1ccccc1N1CCN(CCCCn2ncc(N3CCN(CCOc4ccccc4OC)CC3)c(Cl)c2=O)CC1 | 0.05 nM | – |
| CCOc1ccccc1OCCN1CCN(c2cnn(CCCCCCCN3CCN(c4ccccc4OCC)CC3)c(=O)c2Cl)CC1 | 0.05 nM | – |

| SMILES | Ki [1] | further results |
| --- | --- | --- |
| COc1ccccc1N1CCN(CCN2C(=O)NC3c4ccccc4NC3C2=O)CC1 (stereo not given) | 0.1 nM | – |
| COc1ccccc1OCCN1CCN(c2cnn(CCCCCN3CCN(c4ccccc4OC)CC3)c(=O)c2Cl)CC1 | 0.05 nM | – |
| CCOc1ccccc1OCCN1CCN(c2cnn(CCCCCN3CCN(c4ccccc4OC(C)C)CC3)c(=O)c2Cl)CC1 | 0.05 nM | – |
| COc1ccccc1N1CCN(C(C)CCN2C(=O)NC3c4ccccc4OC3C2=O)CC1 (stereo not given) | 0.1 nM | – |
| COc1ccccc1OCCN1CCN(c2cnn(CCCCN3CCN(c4ccccc4OC(C)C)CC3)c(=O)c2Cl)CC1 | 0.05 nM | – |
| COc1ccccc1N1CCN(CCN2C(=O)C3Oc4ccccc4C3N(C)C2=O)CC1 (stereo not given) | 0.1 nM | – |
| COc1ccccc1N1CCN(CCCN2C(=O)NC3c4ccccc4N(C)C3C2=O)CC1 (stereo not given) | 0.1 nM | – |
| CCOc1ccccc1OCCN1CCN(c2cnn(CCN3CCN(c4ccccc4OCC)CC3)c(=O)c2Cl)CC1 | 0.05 nM | – |
| COc1ccccc1OCCN1CCN(c2cnn(CCN3CCN(c4ccccc4OC(C)C)CC3)c(=O)c2Cl)CC1 | 0.05 nM | – |
| COC(=O)CN1C(=O)N(CC(O)CN2CCN(c3ccccc3OC)CC2)C(c2ccccc2)(c2ccccc2)C1=O (stereo not given) | 198 nM | Ki [2]: 800 nM; Ratio Ki [3]: 4.04 |
| COc1ccccc1OCCN1CCN(c2cnn(CCCCCCN3CCN(c4ccccc4OC(C)C)CC3)c(=O)c2Cl)CC1 | 0.05 nM | – |
| CCOc1ccccc1OCCN1CCN(c2cnn(CCCCCCCN3CCN(c4ccccc4OC(C)C)CC3)c(=O)c2Cl)CC1 | 0.05 nM | – |
| CCOc1ccccc1OCCN1CCN(c2cnn(CCCN3CCN(c4ccccc4OCC)CC3)c(=O)c2Cl)CC1 | 0.05 nM | – |
| CCOc1ccccc1OCCN1CCN(c2cnn(CCCCCN3CCN(c4ccccc4OC)CC3)c(=O)c2Cl)CC1 | 0.05 nM | – |
| COc1ccccc1N1CCN(C(C)CCN2C(=O)C3Oc4ccccc4C3N(C)C2=O)CC1 (stereo not given) | 0.1 nM | – |
| COc1ccccc1N1CCN(CCN2C(=O)NC3c4ccccc4SC3C2=O)CC1 (stereo not given) | 0.1 nM | – |
| COc1ccccc1N1CCN(CCN2C(=O)C3Nc4ccccc4C3N(C)C2=O)CC1 (stereo not given) | 0.1 nM | – |
| CCOc1ccccc1OCCN1CCN(c2cnn(CCCCCCN3CCN(c4ccccc4OC(C)C)CC3)c(=O)c2Cl)CC1 | 0.05 nM | – |
| COc1ccccc1N1CCN(C(C)CN2C(=O)C3Oc4ccccc4C3N(C)C2=O)CC1 (stereo not given) | 0.1 nM | – |
| CCOc1ccccc1N1CCN(CCCCCCn2ncc(N3CCN(CCOc4ccccc4OC)CC3)c(Cl)c2=O)CC1 | 0.05 nM | – |
| COc1ccccc1N1CCN(CCCN2C(=O)C3Nc4ccccc4C3N(C)C2=O)CC1 (stereo not given) | 0.1 nM | – |

| SMILES | Ki [1] | further results |
| --- | --- | --- |
| COc1ccccc1N1CCN(CCCCCCCn2nc(-n3ccc4ccccc43)ccc2=O)CC1 | 0.2 nM | – |
| COc1ccccc1N1CCN(CCN2C(=O)NC3c4ccccc4OC3C2=O)CC1 (stereo not given) | 0.1 nM | – |
| CCOc1ccccc1OCCN1CCN(c2cnn(CCCCN3CCN(c4ccccc4OC(C)C)CC3)c(=O)c2Cl)CC1 | 0.05 nM | – |
| COc1ccccc1N1CCN(C(C)CN2C(=O)NC3c4ccccc4OC3C2=O)CC1 (stereo not given) | 0.1 nM | – |
| CCOc1ccccc1N1CCN(CCCCCCCn2ncc(N3CCN(CCOc4ccccc4OC)CC3)c(Cl)c2=O)CC1 | 0.05 nM | – |
| COc1ccccc1N1CCN(CCN2C(=O)C3Sc4ccccc4C3N=C2C)CC1 (stereo not given) | 0.5 nM | – |
| COc1ccccc1N1CCN(C(C)CN2C(=O)NC3c4ccccc4N(C)C3C2=O)CC1 (stereo not given) | 0.1 nM | – |
| COc1ccccc1N1CCN(C(C)CN2C(=O)C3C(c4ccccc4N3C)N(C)C2=O)CC1 (stereo not given) | 0.1 nM | – |
| COc1ccccc1N1CCN(C(C)CN2C(=O)C3Nc4ccccc4C3N(C)C2=O)CC1 (stereo not given) | 0.1 nM | – |
| COc1ccccc1N1CCN(CCCn2nc(-n3ccnc3)ccc2=O)CC1 | 0.2 nM | – |
| COc1ccc(Cl)cc1N1CCN(CCN2C(=O)C3Nc4ccccc4C3N=C2C)CC1 (stereo not given) | 0.5 nM | – |
| COc1ccccc1N1CCN(CCCN2C(=O)C3Sc4ccccc4C3N(C)C2=O)CC1 (stereo not given) | 0.1 nM | – |
| CCOc1ccccc1OCCN1CCN(c2cnn(CCCCCCN3CCN(c4ccccc4OC)CC3)c(=O)c2Cl)CC1 | 0.05 nM | – |
| COc1cc2nc(N3CCN(C(=O)c4ccco4)CC3)nc(N)c2cc1OC [PRAZOSIN] | 0.24 nM | – |
| CCOc1ccccc1N1CCN(CC(O)CN2C(=O)N(C)C(=O)C2(c2ccccc2)c2ccccc2)CC1 (stereo not given) | – | Ki [2]: 535 nM; Ratio Ki [3]: 4.4; pKb [4]: 7.022 |
| COc1ccccc1N1CCN(CCCN2C(=O)NC3c4ccccc4OC3C2=O)CC1 (stereo not given) | 0.1 nM | – |
| CCOc1ccccc1OCCN1CCN(c2cnn(CCCN3CCN(c4ccccc4OC)CC3)c(=O)c2Cl)CC1 | 0.05 nM | – |
| COc1ccccc1N1CCN(CCCCCCCn2ncc(N3CCN(CC4COc5ccccc5O4)CC3)c(Cl)c2=O)CC1 (stereo not given) | 0.05 nM | – |
| COc1ccccc1N1CCN(CCCCCCn2nc(-n3ccc4ccccc43)ccc2=O)CC1 | 0.2 nM | – |
| COc1ccccc1N1CCN(C(C)CN2C(=O)NC3c4ccccc4NC3C2=O)CC1 (stereo not given) | 0.1 nM | – |

From ChEMBL document CHEMBL1150404, “Synthesis, alpha 1-adrenoceptor antagonist activity, and SAR study of novel arylpiperazine derivatives of phenytoin” (Bioorg Med Chem, 2008)
